From ChEMBL document CHEMBL4364314, “Design, synthesis and biological evaluation of 6-deoxy O-spiroketal C-arylglucosides as novel renal sodium-dependent glucose cotransporter 2 (SGLT2) inhibitors for the treatment of type 2 diabetes” (Eur J Med Chem, 2019)

Key:
Mus musculus [1] = test: Effect on urinary volume in C57BL/6J mouse at 1 mg/kg, po administered as single dose measured after 24 hrs (reference value: 1.24 +/- 0.45 mL); format: ADME, organism-based; conditions: in vivo
[2] = Mean residence time infinity in mouse at 10 mg/kg, po administered as single dose; format: ADME, organism-based; conditions: in vivo
In short: (§1)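 Mouse pharmacokinetics after a single intravenous dose of 2 mg/kg or a single oral dose of 10 mg/kg. Plasma parameters derived for each route; oral bioavailability calculated by comparing the two routes.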

Rattus norvegicus [3] = test: Effect on urinary volume in Sprague-Dawley rat at 1 mg/kg, po administered as single dose measured after 24 hrs (reference value: 24.17 +/- 7.11 mL); format: ADME, organism-based; conditions: in vivo
[4] = AUClast in mouse at 2 mg/kg, iv administered as single dose; format: ADME, organism-based; parameters: dose 2 mg/kg, route intravenous, time 0 - last; conditions: in vivo; in short: as §1
Mus musculus [5] = test: Hypoglycemic activity in orally dosed C57BL/6J mouse assessed as glucose tolerance improvement administered as single dose measured after 120 mins post glucose challenge by OGTT; format: functional, organism-based
In short: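 Male mice fasted overnight (14 h), then gavaged with 1 or 3 mg/kg or vehicle (0.9% NaCl, 0.5% methyl cellulose); n = 8. Glucose 3 g/kg given by gavage 2 h later. Blood glucose taken at -120, 0, 15, 30, 60, 90 and 120 min. AUC0-2 h by trapezoidal rule; t-test against vehicle.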

[6] = molecular target: T1, Sodium/glucose cotransporter 2 (Homo sapiens, UniProt P31639); test: Inhibition of human full length SGLT2 expressed in NIH3T3 cells measured after 1 hr in presence of [14C]-methyl-alpha -D-glucopyranoside by scintillation counter method; format: cell-based
T1 sequence (P31639 whole entry): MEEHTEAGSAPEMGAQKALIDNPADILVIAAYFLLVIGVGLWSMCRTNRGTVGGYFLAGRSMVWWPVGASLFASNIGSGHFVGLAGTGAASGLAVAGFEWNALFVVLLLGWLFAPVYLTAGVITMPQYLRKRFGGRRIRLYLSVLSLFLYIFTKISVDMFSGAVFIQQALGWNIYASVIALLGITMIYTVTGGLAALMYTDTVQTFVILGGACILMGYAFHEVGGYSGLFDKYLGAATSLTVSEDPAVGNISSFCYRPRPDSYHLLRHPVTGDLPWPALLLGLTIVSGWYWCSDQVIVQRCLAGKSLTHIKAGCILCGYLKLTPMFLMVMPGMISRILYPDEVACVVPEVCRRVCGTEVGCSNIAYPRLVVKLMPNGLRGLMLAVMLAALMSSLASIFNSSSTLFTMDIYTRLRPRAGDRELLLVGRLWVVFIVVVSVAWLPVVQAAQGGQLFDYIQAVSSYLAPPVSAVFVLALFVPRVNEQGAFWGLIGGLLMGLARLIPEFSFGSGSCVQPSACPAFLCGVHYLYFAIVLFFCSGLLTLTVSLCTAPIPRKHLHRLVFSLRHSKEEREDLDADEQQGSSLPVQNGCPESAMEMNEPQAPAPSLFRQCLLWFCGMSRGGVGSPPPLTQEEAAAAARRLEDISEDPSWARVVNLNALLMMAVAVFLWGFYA
In short: (§2)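 Stable NIH3T3 lines from retroviral transduction of full-length hSGLT1 or hSGLT2 (pBABE-puro, 8 µg/mL polybrene, puromycin 2 µg/mL selection for 2 weeks). Cells plated 2 days ahead, 2 mmol/L sodium butyrate added day 2. Read by scintillation counting. Compound-free buffer served as negative control, sodium-free N-methyl-glucamine buffer as blank.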

Mus musculus [7] = test: Effect on urine glucose excretion in C57BL/6J mouse at 1 mg/kg, po administered as single dose measured after 24 hrs assessed per 100 grams (reference value: 0.84 +/- 0.40 mg ); format: functional
Rattus norvegicus [8] = test: Effect on urine glucose concentration in Sprague-Dawley rat at 1 mg/kg, po administered as single dose measured after 24 hrs by glucose oxidase method (reference value: 0.28 +/- 0.16 mmol/L); format: functional
[9] = Tmax in mouse at 10 mg/kg, po administered as single dose; format: ADME, organism-based; conditions: in vivo; in short: as §1
[10] = AUClast in mouse at 10 mg/kg, po administered as single dose; format: ADME, organism-based; parameters: dose 10 mg/kg, time 0 - last, route oral; conditions: in vivo; in short: as §1
[11] = molecular target: T2, Sodium/glucose cotransporter 1 (Homo sapiens, UniProt P13866); test: Inhibition of human full length SGLT1 expressed in NIH3T3 cells measured after 1 hr in presence of [14C]-methyl-alpha -D-glucopyranoside by scintillation counter method; format: cell-based; in short: as §2
T2 sequence (P13866 whole entry): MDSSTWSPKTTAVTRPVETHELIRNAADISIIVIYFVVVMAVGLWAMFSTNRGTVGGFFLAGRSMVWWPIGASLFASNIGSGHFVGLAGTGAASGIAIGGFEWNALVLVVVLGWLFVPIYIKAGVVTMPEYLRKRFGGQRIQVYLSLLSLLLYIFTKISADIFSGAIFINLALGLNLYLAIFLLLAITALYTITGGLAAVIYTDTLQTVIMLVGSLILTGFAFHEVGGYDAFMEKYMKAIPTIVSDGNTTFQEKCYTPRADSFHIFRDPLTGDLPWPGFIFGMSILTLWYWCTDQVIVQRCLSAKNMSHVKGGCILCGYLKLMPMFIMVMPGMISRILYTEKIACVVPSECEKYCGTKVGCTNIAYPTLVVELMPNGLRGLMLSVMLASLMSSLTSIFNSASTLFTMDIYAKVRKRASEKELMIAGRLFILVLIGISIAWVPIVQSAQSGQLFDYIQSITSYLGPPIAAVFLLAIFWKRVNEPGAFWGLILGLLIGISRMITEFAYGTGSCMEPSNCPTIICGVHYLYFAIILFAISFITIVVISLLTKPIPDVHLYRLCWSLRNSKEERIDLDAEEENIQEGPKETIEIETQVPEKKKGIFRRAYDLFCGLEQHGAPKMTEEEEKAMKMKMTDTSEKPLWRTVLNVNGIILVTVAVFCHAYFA

[12] = AUCinfinity in mouse at 10 mg/kg, po administered as single dose; format: ADME, organism-based; parameters: dose 10 mg/kg, time infinity, route oral; conditions: in vivo; in short: as §1
Mus musculus [13] = test: Effect on urine glucose concentration in C57BL/6J mouse at 1 mg/kg, po administered as single dose measured after 24 hrs by glucose oxidase method (reference value: 0.74 +/- 0.14 mmol/L); format: functional
[14] = Mean residence time infinity in mouse at 2 mg/kg, iv administered as single dose; format: ADME, organism-based; conditions: in vivo; in short: as §1
[15] = Half-life in mouse at 2 mg/kg, iv administered as single dose; format: ADME, organism-based; conditions: in vivo; in short: as §1
Homo sapiens = species: Homo sapiens; test: Selectivity ratio of IC50 for human full length SGLT1 to IC50 for human full length SGLT2
In short: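 Ratio of IC50 at hSGLT1 to IC50 at hSGLT2, both from the [14C]methyl-α-D-glucopyranoside uptake assay in stably transfected NIH3T3 cells.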

[16] = Oral bioavailability in mouse at 10 mg/kg administered as single dose; format: ADME, organism-based; conditions: in vivo; in short: as §1
Rattus norvegicus [17] = test: Effect on urine glucose excretion in Sprague-Dawley rat 1 mg/kg, po administered as single dose measured after 24 hrs assessed per 100 grams (reference value: 0.51 +/- 0.40 mg); format: functional
[18] = Half-life in mouse at 10 mg/kg, po administered as single dose; format: ADME, organism-based; conditions: in vivo; in short: as §1
[19] = Clearance in mouse at 2 mg/kg, iv administered as single dose; format: ADME, organism-based; conditions: in vivo; in short: as §1
[20] = AUCinfinity in mouse at 2 mg/kg, iv administered as single dose; format: ADME, organism-based; parameters: dose 2 mg/kg, route intravenous, time infinity; conditions: in vivo; in short: as §1
[21] = Volume of distribution at steady state in mouse at 2 mg/kg, iv administered as single dose; format: ADME, organism-based; conditions: in vivo, read-out: Vdss; in short: as §1
[22] = Cmax in mouse at 10 mg/kg, po administered as single dose; format: ADME, organism-based; parameters: dose 10 mg/kg, route oral; conditions: in vivo; in short: as §1

CCc1ccc(Cc2cc3c(cc2C)CO[C@]32O[C@H](C)[C@@H](O)[C@H](O)[C@H]2O)s1
Activity (Mus musculus [1]): 1.21 mL
MRT inf [2]: 8.9 h
Activity (Rattus norvegicus [3]): 24.67 mL
AUC(0-t) [4]: 1130 ng·h/mL
Activity (Mus musculus [5]): Dose-dependent effect
IC50 [6]: 4.5 nM
Activity (Mus musculus [7]): 110.53 mg
Activity (Rattus norvegicus [8]): 93.8 mmol/L
Tmax [9]: 0.33 h
AUC(0-t) [10]: 3010 ng·h/mL
IC50 [11]: 1000 nM
AUC(0-inf) [12]: 5580 ng·h/mL
Activity (Mus musculus [13]): 92.99 mmol/L
MRT inf [14]: 13.1 h
half-life [15]: 10.8 h
Ratio IC50 (Homo sapiens): 216
bioavailability [16]: 53.4%
Activity (Rattus norvegicus [17]): 134.23 mg
half-life [18]: 5.95 h
clearance [19]: 19.9 mL/min/kg
AUC(0-inf) [20]: 2320 ng·h/mL
Vd [21]: 10.1 L/kg
Cmax [22]: 740 ng/mL
